Measured values from ChEMBL document CHEMBL4184121, “Semisynthesis, cytotoxicity, antimalarial evaluation and structure-activity relationship of two series of triterpene derivatives” (Bioorg Med Chem Lett, 2018).

What was measured:
[1] = Cytotoxicity against African green monkey Vero cells after 72 hrs by MTT assay; type: cell-based; conditions: chlorocebus sabaeus
Method in brief: (§1)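 VERO (ATCC CCL-81) and HepG2 (ATCC HB-8065) cells were exposed for 24, 48 or 72 h to an […] dilution series from 400 to 1.56 μM. CC50 was taken from the concentration–response curve. Triplicates, with at least three independent cultures (n = 3).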

Plasmodium falciparum [2] = test: Antiplasmodial activity against chloroquine-resistant Plasmodium falciparum W2 infected in human erythrocytes; type: functional, organism-based
Method in brief: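 P. falciparum W2 grown in fresh human O+ erythrocytes at 2% hematocrit in complete medium, 37 °C. Compounds tested over a 100–3.12 µM dilution series. IC50 estimated from the dose-response curve relative to drug-free control wells (100% parasite viability). Artemisinin run in parallel as control. Triplicates, at least three independent cultures (n = 3).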

[3] = Selectivity index, ratio of CC50 for human HepG2 cells to IC50 for chloroquine-resistant Plasmodium falciparum W2; type: toxicity; conditions: read-out: Ratio CC50/IC50
Method in brief: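 SI = HepG2 CC50 / W2 IC50. CC50 came from HepG2 growth inhibition over a 400–1.56 µM dilution series, read at 24, 48 and 72 h. IC50 came from the W2 erythrocyte assay (100–3.12 µM range). Triplicates, at least three independent cultures.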

[4] = Cytotoxicity against human HepG2 cells after 72 hrs by MTT assay; type: cell-based; method in brief: as §1
Plasmodium falciparum [5] = test: Antiplasmodial activity against Plasmodium falciparum assessed as combination index in presence of artemisinin; type: functional
Method in brief: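 Chloroquine-resistant P. falciparum W2 was grown in fresh human O+ erythrocytes at 2% hematocrit in complete medium at 37 °C. Artemisinin was co-tested with the triterpene using the one-point Chou–Talalay method, at a minimum of one combination ratio. CI is the sum of the two FICs: ≤1 synergy, 1–2 additivity, >2 antagonism. Triplicates, n = 3 independent cultures.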

Plasmodium falciparum [6] = test: Antiplasmodial activity against Plasmodium falciparum assessed as potentiation of artemisinin-induced antimalarial activity by measuring dose reduction index relative to artemisinin alone; type: functional

| Structure (SMILES) | CC50 at 72 h [1] | IC50 (Plasmodium falciparum [2]) | selectivity ratio [3] | CC50 at 72 h [4] | CI (Plasmodium falciparum [5]) | Activity_index (Plasmodium falciparum [6]) |
| --- | --- | --- | --- | --- | --- | --- |
| C[C@H]1[C@H](C)CC[C@]2(C(=O)O)CC[C@]3(C)C(=CC[C@@H]4[C@@]5(C)CC[C@H](O)C(C)(C)[C@@H]5CC[C@]43C)[C@H]12 [URSOLIC ACID] | 99.9 µM | 50.6 µM | 2.24 | 114 µM |  |  |
| CC(C)C(=O)O[C@H]1CC[C@]2(C)[C@H]3CC=C4[C@@H]5[C@@H](C)[C@H](C)CC[C@]5(C(=O)n5ccnc5)CC[C@@]4(C)[C@]3(C)CC[C@H]2C1(C)C | > 400 µM | 13.6 µM | > 29.4 | > 400 µM |  |  |
| C=C(C)[C@@H]1CC[C@]2(C(=O)n3ccnc3)CC[C@]3(C)[C@H](CC[C@@H]4[C@@]5(C)CC[C@H](OC(=O)CCC)C(C)(C)[C@@H]5CC[C@]43C)[C@@H]12 | > 400 µM | 57.6 µM | > 6.94 | > 400 µM |  |  |
| CCCC(=O)O[C@H]1CC[C@]2(C)[C@H]3CC=C4[C@@H]5[C@@H](C)[C@H](C)CC[C@]5(C(=O)OC)CC[C@@]4(C)[C@]3(C)CC[C@H]2C1(C)C | > 400 µM | > 100 µM |  | > 400 µM |  |  |
| CCCC(=O)O[C@H]1CC[C@]2(C)[C@H]3CC=C4[C@@H]5[C@@H](C)[C@H](C)CC[C@]5(C(=O)n5ccnc5)CC[C@@]4(C)[C@]3(C)CC[C@H]2C1(C)C | > 400 µM | 10.4 µM | > 38.5 | > 400 µM |  |  |
| COC(=O)[C@]12CC[C@@H](C)[C@H](C)[C@H]1C1=CC[C@@H]3[C@@]4(C)CC[C@H](OC(C)=O)C(C)(C)[C@@H]4CC[C@@]3(C)[C@]1(C)CC2 | > 400 µM | > 100 µM |  | > 400 µM |  |  |
| C=C(C)[C@@H]1CC[C@]2(C(=O)OC)CC[C@]3(C)[C@H](CC[C@@H]4[C@@]5(C)CC[C@H](OC(=O)CCC)C(C)(C)[C@@H]5CC[C@]43C)[C@@H]12 | > 400 µM | > 100 µM |  | > 400 µM |  |  |
| COC(=O)[C@]12CC[C@@H](C)[C@H](C)[C@H]1C1=CC[C@@H]3[C@@]4(C)CCC(=O)C(C)(C)[C@@H]4CC[C@@]3(C)[C@]1(C)CC2 | > 400 µM | > 100 µM |  | > 400 µM |  |  |
| CC(=O)O[C@H]1CC[C@]2(C)[C@H]3CC=C4[C@@H]5[C@@H](C)[C@H](C)CC[C@]5(C(=O)n5ccnc5)CC[C@@]4(C)[C@]3(C)CC[C@H]2C1(C)C | > 400 µM | 50.6 µM | > 7.9 | > 400 µM |  |  |
| C=C(C)[C@@H]1CC[C@]2(C(=O)n3ccnc3)CC[C@]3(C)[C@H](CC[C@@H]4[C@@]5(C)CC[C@H](OC(=O)C(C)C)C(C)(C)[C@@H]5CC[C@]43C)[C@@H]12 | > 400 µM | 29.6 µM | > 13.5 | > 400 µM |  |  |
| C[C@H]1[C@H](C)CC[C@]2(C(=O)O)CC[C@]3(C)C(=CC[C@@H]4[C@@]5(C)CCC(=O)C(C)(C)[C@@H]5CC[C@]43C)[C@H]12 [URSONIC ACID] | > 400 µM | 24.3 µM | > 16.5 | > 400 µM |  |  |
| C=C(C)[C@@H]1CC[C@]2(C(=O)n3ccnc3)CC[C@]3(C)[C@H](CC[C@@H]4[C@@]5(C)CCC(=O)C(C)(C)[C@@H]5CC[C@]43C)[C@@H]12 | > 400 µM | 5.2 µM | > 76.8 | > 400 µM |  |  |
| CC(=O)O[C@H]1CC[C@]2(C)[C@H]3CC=C4[C@@H]5[C@@H](C)[C@H](C)CC[C@]5(C(=O)O)CC[C@@]4(C)[C@]3(C)CC[C@H]2C1(C)C [O-ACETYLURSOLIC ACID] | > 400 µM | 9.08 µM | > 44 | > 400 µM |  |  |
| C[C@@H]1CC[C@H]2[C@@H](C)C(=O)O[C@@H]3O[C@@]4(C)CC[C@@H]1[C@]32OO4 [ARTEMISININ] |  | 0.0163 µM |  |  |  |  |
| C=C(C)[C@@H]1CC[C@]2(C(=O)O)CC[C@]3(C)[C@H](CC[C@@H]4[C@@]5(C)CCC(=O)C(C)(C)[C@@H]5CC[C@]43C)[C@@H]12 [BETUNOLIC ACID] | > 400 µM | 7.87 µM | 19.1 | 150 µM |  |  |
| C[C@H]1[C@H](C)CC[C@]2(C(=O)n3ccnc3)CC[C@]3(C)C(=CC[C@@H]4[C@@]5(C)CCC(=O)C(C)(C)[C@@H]5CC[C@]43C)[C@H]12 | > 400 µM | 9.07 µM | > 44.1 | > 400 µM |  |  |
| C=C(C)[C@@H]1CC[C@]2(C(=O)OC)CC[C@]3(C)[C@H](CC[C@@H]4[C@@]5(C)CCC(=O)C(C)(C)[C@@H]5CC[C@]43C)[C@@H]12 [METHYL BETULONATE] | > 400 µM | > 100 µM |  | > 400 µM |  |  |
| C=C(C)[C@@H]1CC[C@]2(C(=O)OC)CC[C@]3(C)[C@H](CC[C@@H]4[C@@]5(C)CC[C@H](OC(=O)C(C)C)C(C)(C)[C@@H]5CC[C@]43C)[C@@H]12 | > 400 µM | > 100 µM |  | > 400 µM |  |  |
| C=C(C)[C@@H]1CC[C@]2(C(=O)O)CC[C@]3(C)[C@H](CC[C@@H]4[C@@]5(C)CC[C@H](OC(C)=O)C(C)(C)[C@@H]5CC[C@]43C)[C@@H]12 | > 400 µM | 65.5 µM | > 6.11 | > 400 µM |  |  |
| C=C(C)[C@@H]1CC[C@]2(C(=O)n3ccnc3)CC[C@]3(C)[C@H](CC[C@@H]4[C@@]5(C)CC[C@H](OC(C)=O)C(C)(C)[C@@H]5CC[C@]43C)[C@@H]12 | > 400 µM | 8.9 µM | > 44.9 | > 400 µM |  |  |
| COC(=O)[C@]12CC[C@@H](C)[C@H](C)[C@H]1C1=CC[C@@H]3[C@@]4(C)CC[C@H](OC(=O)C(C)C)C(C)(C)[C@@H]4CC[C@@]3(C)[C@]1(C)CC2 | > 400 µM | > 100 µM |  | > 400 µM |  |  |
| CCCC(=O)O[C@H]1CC[C@]2(C)[C@H]3CC=C4[C@@H]5[C@@H](C)[C@H](C)CC[C@]5(C(=O)O)CC[C@@]4(C)[C@]3(C)CC[C@H]2C1(C)C | > 400 µM | 13.3 µM | > 30 | > 400 µM | 1.05 | 7 |
| C=C(C)[C@@H]1CC[C@]2(C(=O)OC)CC[C@]3(C)[C@H](CC[C@@H]4[C@@]5(C)CC[C@H](OC(C)=O)C(C)(C)[C@@H]5CC[C@]43C)[C@@H]12 | > 400 µM | > 100 µM |  | > 400 µM |  |  |
| C=C(C)[C@@H]1CC[C@]2(C(=O)O)CC[C@]3(C)[C@H](CC[C@@H]4[C@@]5(C)CC[C@H](OC(=O)C(C)C)C(C)(C)[C@@H]5CC[C@]43C)[C@@H]12 | > 400 µM | 12.1 µM | > 33 | > 400 µM |  |  |
| CC(C)C(=O)O[C@H]1CC[C@]2(C)[C@H]3CC=C4[C@@H]5[C@@H](C)[C@H](C)CC[C@]5(C(=O)O)CC[C@@]4(C)[C@]3(C)CC[C@H]2C1(C)C | > 400 µM | > 100 µM |  | > 400 µM |  |  |
| C=C(C)[C@@H]1CC[C@]2(C(=O)O)CC[C@]3(C)[C@H](CC[C@@H]4[C@@]5(C)CC[C@H](O)C(C)(C)[C@@H]5CC[C@]43C)[C@@H]12 [BETULINIC ACID] | > 400 µM | 12.8 µM | > 31.4 | > 400 µM |  |  |
